For eleven compounds, MIC results are on record in ChEMBL document CHEMBL1687800, “Emergence of metallo-β-lactamase NDM-1-producing multidrug-resistant Escherichia coli in Australia” (2010).

Values after ≈ are worked out from the molar mass of the structure shown.

Type in all cases: functional
Test [1] has as its system Escherichia coli. The experiment in a line: Antibacterial activity against Escherichia coli isolate 271. The method in brief: (§1)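 MICs of β-lactams read by Etest on Mueller-Hinton agar plates incubated at 37°C, with susceptibility categories assigned according to CLSI guidelines. Strains tested were a clinical urine isolate (E. coli 271), E. coli TOP10 carrying recombinant plasmid p271A expressing NDM-1, and the TOP10 reference strain.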

The test system of test [2] is Escherichia coli. The experiment in a line: Antibacterial activity against Escherichia coli TOP10 expressing metallo-beta-lactamase NDM-1. In short, it runs like this:
as §1

Test [3] deals with Escherichia coli. The experiment in a line: Antibacterial activity against Escherichia coli TOP10. In short, it runs like this:
as §1

Usually MIC stands for the least concentration at which growth counts as inhibited. In the case of `CC(C)(O/N=C(\C(=O)N[C@@H]1C(=O)N2C(C(=O)[O-])=C(C[n+]3ccccc3)CS[C@H]12)c1csc(N)n1)C(=O)O` [CEFTAZIDIME], the MIC against Escherichia coli [1] worked out at 256 µg/mL (≈ 468 µM); in the test with Escherichia coli [2], 128 µg/mL (≈ 234 µM); against Escherichia coli [3], 0.06 µg/mL (≈ 0.11 µM).
For `C[C@@H](O)[C@H]1C(=O)N2C(C(=O)O)=C(S[C@@H]3CN[C@H](C(=O)N(C)C)C3)[C@H](C)[C@H]12` [MEROPENEM], the MIC with Escherichia coli [1] is 16 µg/mL (≈ 41.7 µM); in the test on Escherichia coli [2], 3 µg/mL (≈ 7.82 µM); in the test on Escherichia coli [3] it was 0.06 µg/mL (≈ 0.156 µM).
For `CC1(C)S[C@@H]2[C@H](NC(=O)[C@H](N)c3ccc(O)cc3)C(=O)N2[C@H]1C(=O)O` [AMOXICILLIN] the same measures were above 512 µg/mL, above 512 µg/mL and 4 µg/mL (≈ 10.9 µM).
For the compound `CO[C@@]1(NC(=O)Cc2cccs2)C(=O)N2C(C(=O)O)=C(COC(N)=O)CS[C@@H]21` [CEFOXITIN], the MIC came to 512 µg/mL (≈ 1200 µM) against Escherichia coli [1], 256 µg/mL (≈ 599 µM) in the test with Escherichia coli [2] and 4 µg/mL (≈ 9.36 µM) against Escherichia coli [3].
`CO/N=C(\C(=O)N[C@@H]1C(=O)N2C(C(=O)[O-])=C(C[N+]3(C)CCCC3)CS[C@H]12)c1csc(N)n1` [CEFEPIME]: the MIC in the test with Escherichia coli [1] is 64 µg/mL (≈ 133 µM); against Escherichia coli [2], 16 µg/mL (≈ 33.3 µM).
On to `C[C@@H](O)[C@H]1C(=O)N2C(C(=O)O)=C(S[C@@H]3CN[C@H](C(=O)Nc4cccc(C(=O)O)c4)C3)[C@H](C)[C@H]12` [ERTAPENEM], for which the MIC was determined as 32 µg/mL (≈ 67.3 µM) against Escherichia coli [1], 3 µg/mL (≈ 6.31 µM) in the test with Escherichia coli [2] and 0.06 µg/mL (≈ 0.126 µM) in the test with Escherichia coli [3].
For `CC1(C)S[C@@H]2[C@H](NC(=O)[C@H](C(=O)O)c3ccsc3)C(=O)N2[C@H]1C(=O)O` [TICARCILLIN] the same measures were above 512 µg/mL, above 512 µg/mL and 4 µg/mL (≈ 10.4 µM).
In the same order, the values of `CO/N=C(\C(=O)N[C@@H]1C(=O)N2C(C(=O)O)=C(COC(C)=O)CS[C@H]12)c1csc(N)n1` [CEFOTAXIME] are 512 µg/mL (≈ 1120 µM), 256 µg/mL (≈ 562 µM) and 0.12 µg/mL (≈ 0.263 µM).
Take `C[C@H]1[C@H](NC(=O)/C(=N\OC(C)(C)C(=O)O)c2csc(N)n2)C(=O)N1S(=O)(=O)O` [AZTREONAM]: the figures for the MIC with Escherichia coli [1] and with Escherichia coli [2] were 64 µg/mL (≈ 147 µM) and 0.25 µg/mL (≈ 0.574 µM), respectively.
Regarding `CCN1CCN(C(=O)N[C@@H](C(=O)N[C@@H]2C(=O)N3[C@@H]2SC(C)(C)[C@@H]3C(=O)O)c2ccccc2)C(=O)C1=O` [PIPERACILLIN], the MIC in the test on Escherichia coli [1] is above 512 µg/mL; in the test on Escherichia coli [2], 512 µg/mL (≈ 989 µM); in the test on Escherichia coli [3] it was 1 µg/mL (≈ 1.93 µM).
On to `C[C@@H](O)[C@H]1C(=O)N2C(C(=O)O)=C(SCCNC=N)C[C@H]12` [IMIPENEM ANHYDROUS], for which the values for the MIC against Escherichia coli [1] and against Escherichia coli [2] were 6 µg/mL (≈ 20 µM) and 4 µg/mL (≈ 13.4 µM), respectively.
